High-throughput results (PubChem)
CHRM4 antagonist: blocks acetylcholine activation of human M4 receptor. P08173. CHO-hM4 cells, ACh EC80, Fluo-8 calcium fluorescence. inhibition, % at 3 µM. 360,000 compounds, 0.73% hits. AID 624125;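 active = inhibition above its plate's cutoff, the mean inhibition of sample wells plus 3 SD, cut at about 27% in these data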;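 note: 0% = acetylcholine EC80 with DMSO and 100% = DMSO without agonist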
M5 ag: CHRM5 agonism in calcium assay. CHO-K1 hM5 cells, Fluo-8 calcium fluorescence; 0% DMSO wells, 100% maximal acetylcholine response. activation, % at 3 µM. 360,000 compounds, 0.19% hits. AID 624037;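 active = activation above the run's mean over test compounds plus 3 SD, cut at about 23% in these data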;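 note: signal is peak over basal fluorescence ratio across the kinetic read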
Target sequence (P08912 whole entry, looked up): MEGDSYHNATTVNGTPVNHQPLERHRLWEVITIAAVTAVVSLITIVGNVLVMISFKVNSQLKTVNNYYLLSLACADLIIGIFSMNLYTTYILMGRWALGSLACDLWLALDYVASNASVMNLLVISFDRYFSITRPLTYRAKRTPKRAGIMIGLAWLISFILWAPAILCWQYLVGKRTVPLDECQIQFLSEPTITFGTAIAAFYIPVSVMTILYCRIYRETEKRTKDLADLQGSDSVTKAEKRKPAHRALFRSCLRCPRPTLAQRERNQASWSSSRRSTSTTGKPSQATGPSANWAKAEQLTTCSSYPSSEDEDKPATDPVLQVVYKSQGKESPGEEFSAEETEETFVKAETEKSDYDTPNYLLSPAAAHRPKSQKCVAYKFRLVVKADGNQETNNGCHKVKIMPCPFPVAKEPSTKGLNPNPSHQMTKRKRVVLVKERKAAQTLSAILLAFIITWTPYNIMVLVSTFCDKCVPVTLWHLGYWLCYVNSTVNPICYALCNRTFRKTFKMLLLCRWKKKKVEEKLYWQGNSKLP
CHRM4 agonist: CHRM4 agonism in calcium assay; P08173; CHO-K1 hM4/Gqi5, Fluo-8 calcium fluorescence; vehicle 0%, full acetylcholine response 100%; activation, % at 3 µM; 360,000 compounds, 0.14% hits; AID 624127;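 active = activation above the run mean over all test wells plus 3 SD, cut at about 32% in these data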;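 note: peak over basal fluorescence ratio per well then scaled between controls; 0% = DMSO wells and 100% = acetylcholine at EC100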
CHRM5 antagonist: CHRM5 antagonism in calcium assay; P08912; CHO-hM5 cells, Fluo-8 calcium fluorescence, ACh EC80; inhibition, % at 3 µM; 360,000 compounds, 0.59% hits; AID 624040;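 active = inhibition above a per-plate cutoff, the mean of that plate's test compounds plus 3 SD, cut at about 27% in these data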;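 note: 0% = acetylcholine EC80 with DMSO and 100% = DMSO without agonist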
CHRM4 PAM: positive allosteric modulators of human muscarinic M4 receptor | P08173 | activation, % at 3 µM | CHO-K1 hM4/Gqi5, Fluo-8 calcium fluorescence, ACh EC20; 0% = ACh EC20, 100% = maximal ACh | 360,000 compounds, 0.4% hits | AID 624126;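 active = activation above its plate's cutoff, the mean activation of sample wells plus 3 SD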
M5 PAM: potentiates acetylcholine response at human M5 receptor | CHO-K1 hM5, Fluo-8 calcium, ACh EC20 PAM; 0% = ACh EC20, 100% = ACh EC100 | activation, % at 3 µM | 360,000 compounds, 0.3% hits | AID 624038;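 active = activation above the run cutoff, the mean activation of all test compounds plus 3 SD, cut at about 18% in these data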
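Assay system: CHO-K1 hM5 cells / Incubation: Fluo-8 loading 80 min at 37 °C plus 30 min room temperature / Technique: Fluo-8 calcium dye fluorescence, kinetic read / Repeats: single replicate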
Numbers without * were called inactive. Shown are actives, neighbours in structure and some others; about 1.9% of the full set was active somewhere.

SMILES	CHRM4 antagonist	M5 ag	CHRM4 agonist	CHRM5 antagonist	CHRM4 PAM	M5 PAM
COc1ccc2nc(C)cc(Nc3ccc(C)cc3)c2c1	-1	-3	1	5	-5	-4
CCN(CC)CCOC(=O)C(Cc1ccco1)Cc1cccc2ccccc12 (centres undefined)	17	-16	12	28*	-15	-27
CN(C)NC(=S)NC1CCS(=O)(=O)C1 (centres undefined)	-9	4	0	-10	5	21*
CC1(c2ccc(OC(F)F)cc2)NC(=O)N(CC(=O)Nc2ccc(F)cc2)C1=O (centres undefined)	-13	24*	32*	9	19	-5
CCN(Cc1ccncc1)Cc1cn[nH]c1-c1ccc(OC)cc1F	-3	-1	3	-4	4	-6
COc1ccc(CNC(=O)C(c2ccc(C)cc2)N(Cc2cccs2)C(=O)c2ccc3c(c2)OCCO3)cc1 (centres undefined)	32*	4	24	24	-12	-23
CCOC(=O)c1c(C)noc1CP(=O)(c1ccccc1)c1ccccc1	-3	-9	1	-7	18*	12
Cc1cc(C)n(CCNC(=O)c2ccc3c(c2)OCO3)n1	-3	-2	0	-2	-1	10
COc1ccccc1CCN1CCCC(CN(C)CC(C)(C)CO)C1 (centres undefined)	30*	-16	1	11	-16	-1
COc1ccc(S(=O)(=O)N2CCCC2)cc1NC(=O)c1ccccc1F	-2	-2	2	2	4	2
C=CCc1cccc(/C=N/n2cnnc2)c1O	13	2	1	-2	41*	0
CN(Cc1nc2ccccc2n1C)S(=O)(=O)c1ccc(Cl)cc1	0	-5	1	-4	25*	4
COc1ccc(C2(O)CCN(CC(=O)Nc3nc(-c4ccccc4)cs3)CC2)cc1	14	-4	11	12	-16	-13
COc1ccc(NC(=O)C2CCN(S(=O)(=O)c3ccc(N4CCCC4=O)cc3)CC2)c(OC)c1	-12	-3	2	2	2	-3
Cc1nc2scc(C)n2c(=O)c1S(=O)(=O)NCC1CCN(Cc2ccc(Cl)cc2)CC1	65*	-8	1	3	-14	-2
O=C1c2ccc(-c3ccc(Cl)c(C(F)(F)F)c3)cc2S(=O)(=O)c2cccc(C(=O)N3CCN(c4ccc(Cl)cn4)CC3)c21	3	3	3	14	6	-3
COc1ccc(OC)c(S(=O)(=O)NC(=O)C2(C)CCN2C(=O)c2ccco2)c1 (centres undefined)	1	0	0	-4	3	5
O=C(NCc1cccnc1)c1cccc(S(=O)(=O)N2CCOCC2)c1	9	4	1	3	12	31*
CCc1cccc(CC)c1N1C(=O)COCC1=O	-3	-1	0	6	-3	-2
CCOC(=O)/C=C/C(=O)Nc1ccc(Oc2ccccc2)cc1	20	-3	13	36*	-16	-26
CCOC(=O)C1(CC2CCCCO2)CCN(Cc2cc3ccccc3[nH]2)CC1 (centres undefined)	59*	62*	125*	34*	-24	-21
Cc1ccc(NC(=O)CSc2nnc(CNC(=O)c3ccco3)n2C)cc1C	-11	-1	0	-3	14	6
CN(C)c1ccc(NC(=O)C[n+]2ccccc2)cc1	1	-5	-1	8	0	-3
Cc1cc(-c2ccccc2)n(-c2ccc(C(=O)N3CCN(c4ncccn4)CC3)cc2)n1	32*	0	11	5	-8	-14
COc1ccc(OC)c(C2C(C(=O)c3ccc(C)o3)=C(O)C(=O)N2CCCN2CCOCC2)c1 (centres undefined)	-13	-3	1	-9	1	23*
CCOC(=O)c1oc2ccccc2c1NC(=O)C(C)(C)C	-6	-1	-1	6	5	5
